Hits are enriched below; roughly 0.99% of the tested compounds scored in any of these assays.
Dyrk1A ADPGlo – blocks rat Dyrk1A kinase activity | AID 504441 | ADP-Glo luminescence, NFATc1 peptide | Q63470 | inhibition, % at 12.5 µM | 0.43% of 310,000 active; in the data active = inhibition above about 50%;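 note: plate controls were vehicle with enzyme for no effect and no enzyme for full effect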
GSK3 alpha inh – inhibitors of human GSK-3 alpha kinase | inhibition, % at 10 µM | AID 2650 | ADP-Glo luminescence, 60 min | 0.1% of 320,000 active;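 active = more than half of replicates show inhibition above 20%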;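 note: GST-tagged GSK-3 alpha with peptide substrate and 25 µM ATP; 0% = DMSO neutral wells and 100% = GW8510 positive control wells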
STK33 kinase inh – blocks human STK33 kinase activity; Q9BYT3; purified STK33, MBP phosphorylation, ADP-Glo luminescence; inhibition, % at 10 µM; 0.073% of 320,000 active;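 active = inhibition at or above 25%, using the most active replicate where run in duplicate; inactive = inhibition below 25%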
Arrestin-AP2 inh – inhibitors of human beta-arrestin and AP2 interaction | FITC-arrestin peptide / GST-AP2 beads, flow cytometry; AP2 beta2 appendage carries R879A mutation | inhibition, % at 10 µM | 0.31% of 340,000 active | AID 504490;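 active = inhibition above a set limit, near 3 SD of compounds lacking own fluorescence, cut at about 54% in these data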;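 note: plate controls were DMSO wells for no effect and 5 µM unlabelled arrestin peptide for full effect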
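System: GST-AP2 R879A glutathione beads; medium: PBS, Tween 20 0.05%, BSA 0.1%; reagent: fluorescein-tagged arrestin peptide at 50 nM final; schedule: pre-incubation 12 min, peptide binding 1 h, room temperature; detection: flow cytometry, FL1 (488/535 nm); read-out: inhibition as reduced fluorescein signal on beads, percent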
Rin1-Abl PPI inh – human Rin1-Abl interaction inhibition; TR-FRET Rin1/Abl binding, biochemical; inhibition, % at 7.35 µM; 0.4% of 360,000 active; AID 588664; in the data active = inhibition above about 5%, passing the limit was not always enough
GSK3beta inhib – inhibitors of human GSK3beta kinase | AID 2097 | 0.038% of 300,000 active | GST-GSK3beta kinase, ADP-Glo luminescence, 60 min; active compounds read low | activity score (negative = inhibition), % at 10 µM;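 active = more than half of replicate wells score below -50%, meaning over 50% inhibition versus plate controls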;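 note: 0% = median DMSO wells and -100% = median GW8510 positive control wells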
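Test system: GST-tagged human GSK3beta kinase, cell-free; evaluation: activity score scaled between in-plate DMSO and GW8510 controls; measured by: ADP-Glo luminescence; incubation: 60 min reaction, RT; benchmarks: DMSO and 20 µM GW8510; reagent: peptide substrate plus 25 µM ATP (final); medium: Tris/MgCl2 kinase buffer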
Rin1-Abl confirm – Rin1-Abl interaction inhibition confirmation; shares compounds with Rin1-Abl PPI inh; TR-FRET Rin1-Abl binding, purified proteins; inhibition, % at 7.35 µM; 49% of 1,300 active
GFP quench – GFP fluorescence interference artifact; AID 602125; 8.5% of 1,300 active; inhibition, % at 6.75 µM; inhibitors/quenchers counterscreen; shares compounds with Rin1-Abl PPI inh;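 note: ABL1-eGFP fusion protein alone without its partner RIN1-SBP; 0% = protein with vehicle and 100% = wells lacking protein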
GFP quench dose – GFP fluorescence interference dose response | IC50, µM | GFP fluorescence interference/quenching counterscreen | 230 tested, under 10 active | AID 602182 | shares compounds with Rin1-Abl PPI inh; call rule not given here;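 note: ABL1-eGFP fusion protein alone without its RIN1 binding partner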
Active calls of the source: *; · = not tested or not shown. Cut-off read from the data, not from the text of the source, unless noted: active = inhibition above about 6.5%; inactive = the rest.

SMILES	Dyrk1A ADPGlo	GSK3 alpha inh	STK33 kinase inh	Arrestin-AP2 inh	Rin1-Abl PPI inh	GSK3beta inhib	Rin1-Abl confirm	GFP quench	others
COc1ccc(CNC(=O)COC(=O)CCCOc2ccc(Cl)cc2Cl)cc1OC	-3.8	-3.9	-0.4	28.2	10.2*	0.0	-1.3	0.7
COc1ccc(/C=C(/NC(=O)c2ccc(Br)o2)C(=O)Nc2cccc(C(=O)O)c2)cc1	·	·	·	·	-0.5	·	·	·
COc1ccccc1CNC(=O)C1CCN(c2ncnc3c2nc2n3CCCCC2)CC1	-3.4	1.9	-0.2	31.2	-1.7	0.0	·	·
Cc1ccc(NC(=O)CCCCCNS(=O)(=O)c2ccc(C)cc2)cc1	-2.3	-2.4	-0.7	6.8	-1.3	-1.9	·	·
CC(Oc1ccc(Br)cc1Br)C(=O)Nc1cccnc1Cl (configuration not stated)	3.1	·	-0.3	2.8	-3.6	0.0	·	·
COc1ccc(CCNC(=S)NC(=O)c2cccc([N+](=O)[O-])c2)cc1OC	·	0.4	0.2	12.7	3.3	1.4	·	·
O=C(O)CCCC[C@@H]1SC[C@@H]2NC(=O)N[C@@H]21	6.8	3.2	0.6	-3.7	83.9*	2.1	92.9*	-0.6	GFP quench dose=>67.6
CC[C@]12c3[nH]c4ccc(OC)cc4c3CCN1C(=O)C(CC(=O)NCc1cccc(C(F)(F)F)c1)C[C@@H]2C(=O)N1CCN(C(=O)c2ccco2)CC1 (some centres not stated)	·	·	·	-0.9	18.1*	·	21.2*	-1.9	GFP quench dose=>67.6
COc1ccc(OC)c(CCNC(=O)c2ccc(NC3=NC4CS(=O)(=O)CC4S3)cc2)c1 (configuration not stated)	4.5	1.5	0.2	-1.2	12.2*	-4.1	12.9*	-0.4
CCN(C1CCCCC1)S(=O)(=O)CCNC(=O)c1ccccc1	·	-1.5	-1.4	-12.0	-3.3	0.2	·	·
Cc1ccc(C)c(SCC(=O)OCC(=O)Nc2ncc(C(F)(F)F)cc2Cl)c1	-1.8	·	-1.6	-4.8	9.1*	0.2	-0.5	0.5
O=C(CN1CCOCC1)Nc1ccc(NC(=O)c2ccccc2F)cc1	-3.9	-0.2	-1.3	-0.1	1.9	4.0	·	·
Cc1ccc(Nc2nc3ccccc3s2)c(C)c1	-0.2	-1.5	1.0	-6.4	6.9*	-0.7	0.3	0.0
CSc1nc(N)nc2c1ncn2Cc1ccccc1	5.1	·	·	-6.5	1.9	·	·	·
CCc1cccc(NC(=O)CCCCCC2NC(=O)NC2C)c1 (configuration not stated)	0.6	-1.5	-0.5	13.2	96.9*	-0.9	99.5*	0.8	GFP quench dose=>67.5
O=c1cc(-c2ccc(O)cc2)oc2cc(O)c([C@@H]3O[C@H](CO)[C@@H](O)[C@H](O)[C@H]3O)c(O)c12	2.7	·	·	-2.8	-1.4	·	·	·
COc1ccc(C(=O)Nc2ccc(N3CCCC3)cc2)cc1Br	2.7	-0.4	-0.6	8.4	-3.0	0.5	·	·
Cc1cccc(N2CC(C(=O)Nc3ccc(S(=O)(=O)N4CCCCC4)cc3)CC2=O)c1C (configuration not stated)	-7.7	-2.3	0.0	-1.8	13.2*	4.5	13.0*	0.2
CN(C(=O)c1ccc(NC(=O)Cc2cccc(NC(=O)C3CCN(C(=O)C4CCCC4)CC3)c2)cc1)C1CC1	·	·	·	0.5	20.2*	·	28.0*	0.1	GFP quench dose=>67.5
CN(C(=O)c1ccc(NC(=O)Cc2ccc(NC(=O)C3CCN(C(=O)C4CCC4)CC3)cc2)cc1)C1CC1	8.7	-0.5	-0.2	2.6	37.4*	·	61.5*	0.1
O=C(CSC1=NNC(c2ccccn2)S1)Nc1ccccc1 (configuration not stated)	-17.7	-0.4	0.5	2.5	6.5*	1.0	-5.6	2.5
O=S(=O)(Nc1cc2nc3ccccc3nc2n1Cc1ccccc1)c1ccc(Cl)cc1	-6.4	1.4	-1.0	8.8	29.6*	-7.5	28.3*	-1.8	GFP quench dose=>67.5
CCCCn1c(N)c(N(CC(C)C)C(=O)C(C)SCc2nc3sc(C)c(C)c3c(=O)[nH]2)c(=O)[nH]c1=O (configuration not stated)	-7.1	1.9	-1.5	37.1	-1.4	·	·	·
COCCNC(=O)C1(C)CCCN(C(=O)Cc2ccc3ccccc3c2)C1 (configuration not stated)	·	·	·	·	-0.7	·	·	·
